TRPN1 ag: activates the zebrafish TRPN1 channel | activation, % at 3 µM | HEK293 zebrafish TRPN1-YFP, Fluo-8 calcium fluorescence; 100% = response to 87 µM carbachol | 220,000 tested, 0.18% active | AID 1424;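 active means activation above its plate's cutoff, the mean activation of test wells on that plate plus 3 SD, cut at about 19% in these data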;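 further: 0% = DMSO alone and 100% = 87 µM carbachol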
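System: zebrafish TRPN1-YFP in HEK293 cells / Dosing: 3 µM single point / Timing: dye loading 1 h at 37 °C, then 30 min room temperature / Signal: Fluo-8 calcium fluorescence, excitation 470-495 nm, emission 515-575 nm / Read-out basis: percent activation from peak over basal fluorescence ratio, control-normalized / Control set: high carbachol 87 µM, low DMSO alone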
IDE cell inh: inhibitors of human insulin-degrading enzyme in cells; inhibition, % at 5.59 µM; 320,000 tested, 0.41% active; HEK cells, FAbetaB cleavage, fluorescence polarization; AID 434962; P14735;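 active means percent inhibition above the average of all tested compounds plus 3 SD, set per screening campaign, cut at about 16% in these data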;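 further: IDE supplied by intact live HEK cells; FP after avidin binding of uncleaved biotin substrate so inhibition keeps polarization high; 0% = DMSO wells and 100% = 60 µM reference IDE inhibitor Ii1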
TRPML3 agonist: agonists of human TRPML3 channel; AID 1448; activation, % at 3 µM; 220,000 tested, 0.29% active; HEK293 TRPML3-YFP, Fluo-8 calcium fluorescence; 100% = the carbachol control signal; Q8TDD5;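 active means activation above its plate's cutoff, the mean activation of the plate's test wells plus 3 SD, cut at about 12% in these data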;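 further: 0% = DMSO only wells and 100% = carbachol wells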
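Material: TRPML3-YFP stable HEK293 cells | Dosing: One concentration, 3 µM nominal, 0.3% DMSO | Timing: 125 s total fluorescence read per well | Technique: Fluo-8 calcium dye fluorescence, ex 470-495, em 515-575 nm | Measure: Percent activation from peak-to-basal fluorescence ratio, scaled between DMSO and carbachol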
IDE act: IDE (human) activation, cell-based; P14735; AID 493087; activation, % at 5.96 µM; 340,000 tested, 0.073% active; HEK cells, FAbeta-B cleavage, fluorescence polarization; 0% vehicle, 100% cell-free pure enzyme wells;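 active means activation above the mean of all tested compounds plus 3 SD, set per screening campaign, cut at about 17% in these data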
TRPN1 counter: activates zebrafish TRPN1, counter-screen for TRPML3 agonists; shares compounds with TRPML3 agonist; HEK293 zebrafish TRPN1-YFP, Fluo-8 calcium fluorescence; scaled: carbachol wells 100%, DMSO wells 0%; activation, % at 3 µM; 310 tested, 10% active;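 active means mean activation over replicates above a set limit taken from the earlier TRPN1 channel primary screen, cut at about 19% in these data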;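 further: 100% = carbachol and 0% = 0.3% DMSO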
TRPML3 confirm: confirmation of human TRPML3 channel agonists. activation, % at 3 µM. shares compounds with TRPML3 agonist. HEK293 TRPML3-YFP, Fluo-8 calcium fluorescence; 100% set by carbachol, 0% by DMSO. 310 tested, 80% active;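 active means activation above a set limit derived from the earlier primary screen, cut at about 12% in these data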
* marks the source's active call; other numbers are inactive results; . = no result shown. The list is not random: actives were taken first. Their share in the collection is about 0.63%.

SMILES	TRPN1 ag	IDE cell inh	TRPML3 agonist	IDE act	TRPN1 counter	TRPML3 confirm
COc1ccc(NS(=O)(=O)c2ccc(OC)c(N(C)S(=O)(=O)c3ccc(Cl)cc3)c2)cc1	0	-2	69*	4	-1	34*
CCN1CCc2c(sc(NC(=O)Cc3ccccc3)c2C(N)=O)C1	.	0	.	4	.	.
CN(CC(=O)O/N=C(\N)c1cccc([N+](=O)[O-])c1)S(=O)(=O)c1ccccc1	0	-4	96*	2	2	36*
Cc1ccc(S(=O)(=O)N(C)c2ccc(C)c([N+](=O)[O-])c2)cc1	-2	-1	69*	6	-1	72*
Cc1ccc(S(=O)(=O)N2CCC(C)CC2)c([N+](=O)[O-])c1	-1	3	48*	.	-1	60*
COc1cccc(/C=N/n2c(SC)nnc2-c2ccccc2)c1OC	-1	-3	-1	1	.	.
Cc1cc(C(C)(C)C)oc1C(=O)N(CC(=O)NC1CCCC1)Cc1ccccc1Cl	3	3	33*	1	2	34*
CCCc1ccccc1OCCNS(=O)(=O)c1cc2c(cc1C)OCC(=O)N2	.	0	.	-1	.	.
COc1ccc2nc3sc(C(=O)N4CCN(C)CC4)cc3cc2c1	0	5	1	3	.	.
O=Cc1ccccc1-n1cccn1	2	2	0	3	.	.
O=C(c1ccccc1)N1CCCC(c2ccc(Cl)cc2)=N1	-1	1	-1	-3	.	.
COc1ccc(S(=O)(=O)N2CCCCCC2)cc1Br	-2	.	106*	10	-2	70*
Cc1ccc(S(=O)(=O)Nc2ccccc2-c2ccccc2)cc1	-1	1	91*	2	-1	97*
Cc1cc(C(=O)C(C)Sc2cccc[n+]2[O-])c(C)n1-c1ccc(Cl)cc1 (configuration not stated)	2	-2	2	0	.	.
Cc1sc(NC(=O)C2CCCCC2C(=O)O)c(C(N)=O)c1-c1ccc(C(C)(C)C)cc1 (configuration not stated)	0	3	0	2	.	.
Cc1ccc(S(=O)(=O)n2nccc2-c2c(-c3ccc(Cl)cc3)noc2C)cc1	1	5	82*	.	0	106*
CC1CC(NS(=O)(=O)c2cc3c4c(c2)CCN4C(=O)CC3)CC(C)(C)C1 (configuration not stated)	.	7	.	-1	.	.
CC(C)CC(=O)Nc1c2c(nn1-c1ccc(F)cc1)CS(=O)(=O)C2	.	0	.	1	.	.
CCOc1ccc(N2CC(C(=O)Nc3c(C)n(C)n(-c4ccccc4)c3=O)CC2=O)cc1 (configuration not stated)	1	0	1	3	.	.
CN(C)c1ncc(S(=O)(=O)c2ccccc2)c(-c2ccc(Cl)cc2Cl)n1	0	-4	58*	-2	-1	82*
O=C(NC1CCCC1)C(c1cccnc1)N(C(=O)c1csnn1)c1ccccc1Cl (configuration not stated)	.	3	.	-2	.	.
COc1cccc(CN(CC2CCCO2)S(=O)(=O)c2ccc(S(=O)(=O)N(C)C)cc2)c1 (configuration not stated)	0	-1	14*	-4	1	17*
CCOc1ccc2c(c1)C(C)=CC(C)(C)N2S(=O)(=O)c1ccc(C)cc1	-1	.	16*	0	-1	33*
C[N+](C)(C)C/C=C1/COCO1	8	1	52*	7	14	40*
Cc1onc(-c2ccccc2Cl)c1C(=O)Nc1cccc(-c2nc3ncccn3c2C)c1	5	-2	12*	8	8	13*
SMILES	TRPN1 ag	IDE cell inh	TRPML3 agonist	IDE act	TRPN1 counter	TRPML3 confirm
CSC1=NSC2=NC(=O)/C(=C\c3cccs3)C(=N)N12	2	2	0	2	.	.
Cc1cc(C)n(-c2nc(C)nc(NCc3ccccc3)n2)n1	3	-5	25*	3	3	23*
CC(C)(C)[C@]1(O)CCN2C[C@H]3c4ccccc4CCc4cccc(c43)[C@@H]2C1	-3	-1	25*	1	-1	42*
Cc1ccc(N2CCN(S(=O)(=O)N3CCCCC3)CC2)c(C)c1	0	-1	37*	.	4	132*
CCN(CC)C(=O)Cn1cc(C(=O)C2CC2)c2ccccc21	0	8	1	3	.	.
CN(C)c1[nH]c(=O)c(C#N)c2c1CCN2Cc1ccccc1	1	4	0	1	.	.
COc1ccc(Cl)cc1C(=O)CSc1nnnn1C1CCCC1	-1	-2	74*	2	-1	51*
CCOC(=O)N1CCC(N2C(=O)c3ccccc3C2Nc2ccc(S(=O)(=O)N3CCCCC3)cc2)CC1 (configuration not stated)	2	-2	15*	.	1	10
COc1ccc(/C=C(\C#N)C(=O)NCc2ccccc2)cc1O	.	0	.	-1	.	.
O=C(O/N=C1\CCCCC1c1ccc([N+](=O)[O-])cc1[N+](=O)[O-])c1c(F)cccc1F (configuration not stated)	-2	-1	57*	-1	-2	6
O=C(CN1CCN(S(=O)(=O)c2ccc(F)cc2)CC1)Nc1ccc(Cl)c(C(F)(F)F)c1	1	-3	15*	-2	4	43*
CCN1CCCC1CN(Cc1cc2ccc(C)c(C)c2[nH]c1=O)C(=O)Nc1ccccc1OC (configuration not stated)	-1	1	0	2	.	.
Cc1cc(C)c(S(=O)(=O)N2CCCCC2)cc1N(C)S(=O)(=O)c1ccc(Cl)cc1	0	2	68*	6	-1	69*
CCOC(=O)c1sc(=S)n(C)c1NC(=O)c1ccc(C(C)(C)C)cc1	11	2	14*	5	16	10
O=c1c(Cl)c(Cl)cnn1Cc1nnc(-c2ccccc2Br)o1	7	.	18*	3	15	37*
COc1ccc(S(=O)(=O)NCCc2ccccn2)cc1	.	1	.	1	.	.
O=C(C1Cc2ccccc2CN1S(=O)(=O)c1cccs1)N1CCCCC1 (configuration not stated)	-1	-2	15*	-3	0	52*
Cc1cccc(NC(=S)NC2CC3CCCC(C2)N3CC(C)C)c1 (configuration not stated)	0	11	1	-2	.	.
O=C(Cc1ccc(Cl)c(Cl)c1)Nc1ccccc1N1CCOCC1	0	2	51*	10	1	67*
CCCC/C=C1/CCC(CN(C)C)C1=O (configuration not stated)	.	.	.	3	.	.
O=S(=O)(N1CCCCC1)N1CCN(c2cc(Cl)ccc2Cl)CC1	-1	-1	19*	3	-1	96*
CC1CCN(S(=O)(=O)c2ccc3ccccc3c2)CC1	0	2	22*	8	0	43*
Cc1sc(NC(=O)C2C3CCC(C3)C2C(=O)O)c(C(N)=O)c1-c1ccc(C(C)(C)C)cc1 (configuration not stated)	1	2	18*	-7	1	0
Cc1onc(-c2ccccc2)c1C(=O)NC(=S)NNC(=O)c1ccncc1	0	3	0	0	.	.
CCC1CCCCN1S(=O)(=O)c1ccccc1[N+](=O)[O-] (configuration not stated)	-1	2	22*	2	0	22*
